Test results reported in ChEMBL document CHEMBL4725352, “Identification of New Nitric Oxide-Donating Peptides with Dual Biofilm Eradication and Antibacterial Activities for Intervention of Device-Related Infections” (J Med Chem, 2020).
pIC50: −log10 of the molar value. The source made the active and inactive calls. No cut-off for these calls is given here. Where a SMILES comes first, the peptide text is derived from it. The star is where a group is joined. X1 = COC(=O)[C@H](Cc1ccc(Oc2no[n+]([O-])c2S(=O)(=O)c2ccccc2)cc1)NC(=O)CCCc1cn(CC(=O)*)nn1

Key:
Staphylococcus aureus [1] = assay: Antibiofilm activity against Staphylococcus aureus ATCC 6538 assessed as dispersion of formed biofilms at 100 uM incubated for 12 hrs by scanning electron microscopy; assay type: functional, organism-based
Procedure, shortened: (§1)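 Bacteria (10⁸ cfu/mL) grown on silicon slices in TSB for 24 h. Medium was removed and slices washed 3× with saline. Slices were then incubated 12 h in TSB containing test compound at 100 µM, or TSB alone. Slices were gold-sputtered and imaged by cold field emission SEM.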

Staphylococcus aureus [2] = assay: Antibiofilm activity against Staphylococcus aureus ATCC 6538 assessed as inhibition of continuous biofilm growth at 100 uM measured every 15 mins for 9 hrs by biofilm dynamic detection assay; assay type: functional, organism-based
Procedure, shortened: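 S. aureus (10⁸ cfu/mL in TSB) grown one day at 37 °C, 5% CO₂ on a real-time impedance cell analyzer to form biofilm. After saline washes (3×), medium containing compound at 100 µM was added. Biofilm index was recorded every 15 min for 9 h, blank-subtracted and normalized (lowest point 0, highest 1).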

Escherichia coli [3] = assay: Induction of NO release in Escherichia coli ATCC 8099 at 10 uM incubated for 4 hrs by Griess assay; assay type: functional, organism-based
Procedure, shortened: (§2)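 Bacteria (10⁸ cfu/mL in saline) incubated with compound at 10 µM for 4 h at 37 °C, 5% CO₂. Cells were centrifuged and lysed, and the lysate centrifuged at 10,000 g for 5 min. Nitrite in the supernatant was measured by Griess reagent at 540 nm against a NaNO₂ standard curve.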

Escherichia coli [4] = assay: Antibiofilm activity against Escherichia coli ATCC 8099 assessed as dispersion of formed biofilms at 100 uM incubated for 12 hrs by scanning electron microscopy; assay type: functional, organism-based; procedure, shortened: as §1
Escherichia coli [5] = assay: Antibiofilm activity against Escherichia coli ATCC 8099 assessed as inhibition of biofilm formation at 100 uM incubated for 12 hrs by crystal violet staining assay relative to control; assay type: functional
Procedure, shortened: (§3)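 Bacterial culture (10⁸ cfu/mL) grown 24 h in 96-well plates, then washed 3× with saline. Wells were incubated 12 h with test compound in TSB. Biofilm was fixed with methanol 15 min and stained with 1% crystal violet 5 min at room temperature. Dye was solubilized in ethanol for 30 min at 37 °C and OD read at 600 nm. Compared with vehicle control; mean ± S.D., n = 3.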

Staphylococcus aureus [6] = assay: (§4) Antibiofilm activity against Staphylococcus aureus ATCC 6538 infected in mouse assessed as reduction in bacterial infection by measuring colony counts at 0.25 umol/kg, sc administered every 12 hrs for 3 days by plate colony counting assay (reference value: 6.40 +/- 0.28); assay type: functional; settings: dose 0.25 µmol/kg
Staphylococcus aureus [7] = assay: Induction of NO release in Staphylococcus aureus ATCC 6538 at 10 uM incubated for 4 hrs by Griess assay; assay type: functional, organism-based; procedure, shortened: as §2
Staphylococcus aureus [8] = assay: Antimicrobial activity against Staphylococcus aureus ATCC 6538 incubated for 20 hrs by microdilution assay; assay type: functional
Escherichia coli [9] = assay: Antimicrobial activity against Escherichia coli ATCC 8099 incubated for 20 hrs by microdilution assay; assay type: functional
Staphylococcus aureus [10] = assay: Antibacterial activity against Staphylococcus aureus ATCC 6538 assessed as killing of living planktonic bacterial cells in supernatant at 100 uM incubated for 12 hrs by OD measurement
Staphylococcus aureus [11] = assay: Antibiofilm activity against Staphylococcus aureus ATCC 6538 assessed as inhibition of biofilm formation at 100 uM incubated for 12 hrs in presence of NO scavenger PTIO by crystal violet staining assay relative to control; assay type: functional, organism-based
Staphylococcus aureus [12] = assay: Antibiofilm activity against Staphylococcus aureus ATCC 6538 assessed as decrease in living bacterial cells in biofilm on bottom of confocal dish at 100 uM incubated for 12 hrs by live-cell fluorescence staining assay; assay type: functional
Procedure, shortened: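 S. aureus (10⁸ cfu/mL, 2 mL) cultured one day at 37 °C, 5% CO₂ in confocal dishes, then washed 3× with saline. TSB with compound at 100 µM was added for 12 h. The dish was washed and live-cell fluorescence stained for 15 min. Bottom biofilm was imaged by 3D confocal microscopy.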

Staphylococcus aureus [13] = assay: Antibiofilm activity against Staphylococcus aureus ATCC 6538 assessed as inhibition of biofilm formation at 100 uM incubated for 12 hrs by crystal violet staining assay relative to control; assay type: functional; procedure, shortened: as §3
Escherichia coli [14] = assay: Antibiofilm activity against Escherichia coli ATCC 8099 assessed as inhibition of biofilm formation at 100 uM incubated for 12 hrs in presence of NO scavenger PTIO by crystal violet staining assay relative to control; assay type: functional, organism-based
Staphylococcus aureus [15] = assay: Antibiofilm activity against Staphylococcus aureus ATCC 6538 assessed as inhibition of continuous biofilm growth at 100 uM incubated for 1-2 hrs by biofilm dynamic detection assay; assay type: functional, organism-based; settings: time hrs 1-2
Procedure, shortened: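 S. aureus biofilm grown 24 h at 37 °C, 5% CO₂ from 10⁸ cfu/mL in TSB while impedance was recorded in real time (xCELLigence RTCA). Supernatant removed, saline-washed three times, then compound added at 100 µM in TSB. Biofilm index read every 15 min for 9 h, blank subtracted and normalised 0–1, compared with TSB control.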

Staphylococcus aureus [16] = assay: Antibiofilm activity against Staphylococcus aureus ATCC 6538 infected in mouse assessed as reduction in bacterial inflammation in vicinity tissues of implanted site at 0.25 umol/kg, sc administered every 12 hrs for 3 days by H and E staining based assay; assay type: functional, organism-based; settings: dose 0.25 µmol/kg
Procedure, shortened: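 Mouse PDMS-implant S. aureus biofilm model dosed 0.25 µmol/kg sc in 5% DMSO/saline every 12 h for 3 days. Muscle tissue near the implant site was fixed 24 h, paraffin-embedded, sectioned and H&E stained to assess bacterial spread.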

Staphylococcus aureus [17] = assay: as §4, with “days co-treated with 0.25 umol/kg NO scavenger PTIO” for “days”; assay type: functional; settings: dose 0.25 µmol/kg
Erythrocyte = assay: Induction of hemolysis in mouse erythrocytes incubated for 3 hrs; assay type: cell-based
Procedure, shortened: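 2% erythrocyte suspension from mouse blood, mixed with sample in 0.9% NaCl. Controls were saline (negative) and water (positive). Incubated 3 h at 37 °C, 5% CO₂; hemolysis degree calculated by standard curve. Dose-dependent series; HC₅₀ derived.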

Cell membrane [18] = assay: Induction of cell membrane rupture in Escherichia coli ATCC 8099 assessed as induction of cell content spillage at 200 uM incubated for 60 mins by scanning electron microscopy
Procedure, shortened: (§5)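 Bacteria incubated in TSB alone or TSB with compound at 200 µM for 60 min. Cells were pelleted, fixed in 4% paraformaldehyde, dropped onto silicon slices, gold-sputtered and imaged by cold field emission SEM.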

Cell membrane [19] = assay: Induction of cell membrane rupture in Staphylococcus aureus ATCC 6538 at 200 uM incubated for 60 mins by scanning electron microscopy; procedure, shortened: as §5
Cell membrane [20] = assay: Induction of cell membrane rupture in Staphylococcus aureus ATCC 6538 assessed as induction of cell content spillage at 200 uM incubated for 60 mins by scanning electron microscopy; procedure, shortened: as §5
Staphylococcus aureus [21] = assay: Antibiofilm activity against Staphylococcus aureus ATCC 6538 infected in mouse assessed as reduction in skin ulceration near implanted site at 0.25 umol/kg, sc administered every 12 hrs for 3 days; assay type: functional, organism-based; settings: dose 0.25 µmol/kg
Procedure, shortened: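 Mouse PDMS-implant S. aureus biofilm model (biofilm-coated slices placed subcutaneously in the back). Dosing was 0.25 µmol/kg sc in 5% DMSO/saline every 12 h for 3 days. Skin at the implant site was photographed every 12 h after implantation for ulceration.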

Staphylococcus aureus [22] = assay: Induction of NO release in CDNB-pretreated Staphylococcus aureus ATCC 6538 at 10 uM incubated for 4 hrs by Griess assay; assay type: functional, organism-based
Procedure, shortened: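 S. aureus (10⁸ cfu/mL in saline) pretreated with 100 µM CDNB for 0.5 h at 37 °C, then pelleted. Cells were incubated with compound at 10 µM in saline for 4 h. After lysis, nitrite was quantified by Griess reagent at 540 nm against a NaNO₂ standard curve.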

Cell membrane [23] = assay: Induction of cell membrane rupture in Escherichia coli […] ATCC 8099 at 200 uM incubated for 60 mins by scanning electron microscopy; assay type: subcellular; procedure, shortened: as §5
[24] = Toxicity in rat assessed as effect on blood as effect on blood pressure at 0.172 umol/kg, sc measured after 6 hrs post dose by non-invasive blood pressure monitoring; assay type: organism-based; settings: in vivo, dose 0.172 µmol/kg
Procedure, shortened: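 Healthy rats given a single sc dose of 0.172 µmol/kg in aqueous solution, with saline as control. Tail-artery blood pressure measured non-invasively at 0, 1, 3 and 6 h.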

| MIC (Staphylococcus aureus [8]) | MIC (Escherichia coli [9]) | Compound | Activity (Staphylococcus aureus [1]) | inhibition (Staphylococcus aureus [2]) | Activity (Escherichia coli [3]) | Activity (Escherichia coli [4]) | inhibition at 100 µM (Escherichia coli [5]) | Activity (Staphylococcus aureus [6]) | Activity (Staphylococcus aureus [7]) | Activity (Staphylococcus aureus [10]) | inhibition (Staphylococcus aureus [11]) | inhibition (Staphylococcus aureus [12]) | inhibition at 100 µM (Staphylococcus aureus [13]) | inhibition (Escherichia coli [14]) | inhibition (Staphylococcus aureus [15]) | inhibition (Staphylococcus aureus [16]) | also measured |
| --- | --- | --- | --- | --- | --- | --- | --- | --- | --- | --- | --- | --- | --- | --- | --- | --- | --- |
| > 50 µM | > 50 µM | COC(=O)[C@@H](N)Cc1ccc(Oc2no[n+]([O-])c2S(=O)(=O)c2ccccc2)cc1 | Active | inactive | Active | Active | 81.2% | 4.91 log10CFU | Active | inactive | inactive | Active | 44.4% | inactive |  |  |  |
|  |  | CC(=O)OCC1=C(C(=O)O)N2C(=O)[C@@H](NC(=O)CCC[C@@H](N)C(=O)O)[C@H]2SC1 [CEPHALOSPORIN C] |  |  |  |  |  | 4.97 log10CFU |  |  |  | inactive |  |  | Active | Active |  |
| > 50 µM | > 50 µM | H-TRRKFWKKVLNGALKIAPFLLG-OH | inactive |  |  | inactive |  | 5.4 log10CFU |  |  |  | Active |  |  | Active | Active | inhibition (Escherichia coli [5]): inactive; inhibition (Staphylococcus aureus [13]): inactive |
| > 50 µM | > 50 µM | CC[C@H](C)[C@H](NC(=O)[C@H](CCCCN)NC(=O)[C@H](CC(C)C)NC(=O)[C@H](C)NC(=O)CNC(=O)[C@H](CC(N)=O)NC(=O)[C@H](CC(C)C)NC(=O)[C@@H](NC(=O)[C@H](CCCCN)NC(=O)[C@H](CCCCN)NC(=O)[C@H](Cc1c[nH]c2ccccc12)NC(=O)[C@H](Cc1ccccc1)NC(=O)[C@H](CCCCN)NC(=O)[C@H](CCCNC(=N)N)NC(=O)[C@H](CCCNC(=N)N)NC(=O)[C@@H](NC(=O)Cn1cc(CCCC(=O)N[C@@H](Cc2ccc(Oc3no[n+]([O-])c3S(=O)(=O)c3ccccc3)cc2)C(=O)OC)nn1)[C@@H](C)O)C(C)C)C(=O)N[C@@H](C)C(=O)N1CCC[C@H]1C(=O)N[C@@H](Cc1ccccc1)C(=O)N[C@@H](CC(C)C)C(=O)N[C@@H](CC(C)C)C(=O)NCC(=O)O (X1-TRRKFWKKVLNGALKIAPFLLG-OH) | Active | Active | Active | Active | 80.9% | 4.54 log10CFU | Active | Active | inactive |  | 64.1% | inactive |  | Active | Activity (Staphylococcus aureus [17]): 5.92 log10CFU; pIC50 (Erythrocyte): < 3.42; Activity (Cell membrane [18]): Active; Activity (Cell membrane [19]): Active; Activity (Cell membrane [20]): Active; inhibition at 100 µM (Staphylococcus aureus [12]): 100%; Activity (Staphylococcus aureus [21]): Active; Activity (Staphylococcus aureus [22]): inactive; Activity (Cell membrane [23]): Active; Activity [24]: Non-Toxic |
